Data taken from publication PMC8861424 (Molecular Therapy Oncolytics, 2022).

Key:
[1] = tested on: Primary HUVECs; experiment: HUVEC proliferation without VEGF165; assay type: cell-based; conditions: Homo sapiens, 72 h, read-out: IC50, cell proliferation
Summary of the method: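 HUVECs grown in F-12 with 10% FBS, 18 U/mL heparin and 30 μg/mL ECGS. Seeded at 10,000 cells/well in triplicate and left to adhere overnight, then starved 24 h in 0.1% FBS. Test compound at 0.8, 3, 11.8, 46.8 and […] in 0.1% FBS, with no VEGF165 added. MTS absorbance read at 490 nm after 72 h. IC50 = concentration halving absorbance versus control.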

[2] = tested on: microvessel density (CD31); experiment: Microvessel density by CD31 immunofluorescent staining in xenograft models; assay type: in vivo, mouse; conditions: for microvessel density (MVD), CD31 staining: mouse xenograft models
Summary of the method: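 Xenograft tumor paraffin sections (8 μm) rehydrated and treated 30 min in Tris/EDTA, then blocked with PBS/0.3% Triton X. Primary rabbit anti-mouse CD31 (1:100) at 4°C overnight. Secondary Alexa Fluor 488 goat anti-rabbit IgG (1:50) for 2 h. MVD quantified from fluorescence images: five slides, four ×200 fields each.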

[3] = tested on: HT-29; experiment: Cancer cell proliferation assay; assay type: cell-based; conditions: Homo sapiens, HT-29, 72 h, read-out: IC50, cell proliferation
[4] = tested on: VEGF165-induced HUVEC cell lines; experiment: VEGF165-induced HUVEC proliferation; assay type: cell-based; conditions: Homo sapiens, 72 h, read-out: IC50, cell proliferation
[5] = tested on: A375; experiment: Cancer cell proliferation assay; assay type: cell-based; conditions: Homo sapiens, A-375, 72 h, read-out: IC50, cell proliferation
[6] = tested on: 786-O; experiment: Cancer cell proliferation assay; assay type: cell-based; conditions: Homo sapiens, 786-0, 72 h, read-out: IC50, cell proliferation
[7] = tested on: HCT-116; experiment: Cancer cell proliferation assay; assay type: cell-based; conditions: Homo sapiens, HCT-116, 72 h, read-out: IC50, cell proliferation
[8] = tested on: MV-4-11; experiment: Cancer cell proliferation assay; assay type: cell-based; conditions: Homo sapiens, MV4-11, 72 h, read-out: IC50, cell proliferation
[9] = tested on: A549; experiment: Cancer cell proliferation assay; assay type: cell-based; conditions: Homo sapiens, A549, 72 h, read-out: IC50, cell proliferation
[10] = Body weight and tolerability in xenograft mice; assay type: in vivo, mouse
[11] = tested on: VEGF165-induced Primary HUVECs; experiment: VEGF165-induced HUVEC proliferation; assay type: cell-based; conditions: Homo sapiens, 72 h, read-out: IC50, cell proliferation
[12] = tested on: BxPC-3; experiment: Cancer cell proliferation assay; assay type: cell-based; conditions: Homo sapiens, BXPC-3, 72 h, read-out: IC50, cell proliferation
[13] = tested on: HT-29 xenograft tumors; experiment: Mouse xenograft tumor growth; assay type: in vivo; conditions: HT-29-cell-derived xenograft models; oral
Summary of the method: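 Two-step HT-29 xenograft in BALB/c nude mice. First, 5 × 10⁶ cells injected subcutaneously and grown to 100–300 mm³. Tumors then excised, minced into 1 mm³ pieces and implanted in the flank of new mice, then grown to 100–300 mm³. […] Oral dosing for 3–4 weeks. Percent tumor growth inhibition calculated. Study repeated once.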

[14] = target: PDGFRβ (Homo sapiens, UniProt P09619); experiment: KINOMEscan competition kinase binding assay
[15] = target: FLT3 (Homo sapiens, UniProt P36888); experiment: KINOMEscan competition kinase binding assay
[16] = target: C-Kit (Homo sapiens, UniProt P10721); experiment: KINOMEscan competition kinase binding assay
[17] = tested on: ABCG2; conditions: cited from earlier work
[18] = tested on: KDR, FLT3, and C-Kit; experiment: KINOMEscan IC50 compared with sunitinib; assay type: binding, human
[19] = compared with other TKIs; cited from earlier work
[20] = tested on: choroidal neovascularization; experiment: Matrigel-induced choroidal neovascularization model; assay type: in vivo; conditions: rat, days 10-20 after Matrigel injection, n = 6
Summary of the method: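 Rats anesthetized with ketamine (40 mg/kg IP) and xylazine (6 mg/kg IP), then given a subretinal injection of 1.2 μL Matrigel diluted 3:1 with PBS. Test compound at 10 or 30 mg/kg on days 10–20 after injection; controls untreated. Rats perfused with PBS, DiI and 4% paraformaldehyde. Eyes cut in 100 μm serial sections and viewed by confocal microscopy. CNV area = summed section width × thickness. Mean ± SD; ANOVA/t test.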

[21] = tested on: MV-4-11 xenograft tumors; experiment: Mouse xenograft tumor growth; assay type: in vivo; conditions: oral
Summary of the method: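 Male athymic BALB/c nude mice, 6 weeks old, injected subcutaneously with 5 × 10⁶ MV-4-11 cells in the flank next to the right forelimb. […] Oral dosing at various doses for 3–4 weeks. Percent tumor growth inhibition calculated. Study repeated twice. Mean ± SD; ANOVA/t test.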

[22] = tested on: CNV lesions; conditions: laser-induced CNV rat model; oral administration; cited from earlier work
[23] = tested on: A549 xenograft tumors; experiment: Mouse xenograft tumor growth; assay type: in vivo; conditions: dose-dependent (abstract only)
[24] = tested on: KDR phosphorylation of HUVECs; experiment: VEGF-induced KDR phosphorylation of HUVECs; assay type: cell-based, human; conditions: Figure S1
[25] = tested on: Primary HUVECs; experiment: In vitro HUVEC tube formation assay; assay type: cell-based, human; conditions: at both 50 and 100 nM; VEGF165 30 ng/mL, 3 h

Sequence of FLT3 (P36888 27-993): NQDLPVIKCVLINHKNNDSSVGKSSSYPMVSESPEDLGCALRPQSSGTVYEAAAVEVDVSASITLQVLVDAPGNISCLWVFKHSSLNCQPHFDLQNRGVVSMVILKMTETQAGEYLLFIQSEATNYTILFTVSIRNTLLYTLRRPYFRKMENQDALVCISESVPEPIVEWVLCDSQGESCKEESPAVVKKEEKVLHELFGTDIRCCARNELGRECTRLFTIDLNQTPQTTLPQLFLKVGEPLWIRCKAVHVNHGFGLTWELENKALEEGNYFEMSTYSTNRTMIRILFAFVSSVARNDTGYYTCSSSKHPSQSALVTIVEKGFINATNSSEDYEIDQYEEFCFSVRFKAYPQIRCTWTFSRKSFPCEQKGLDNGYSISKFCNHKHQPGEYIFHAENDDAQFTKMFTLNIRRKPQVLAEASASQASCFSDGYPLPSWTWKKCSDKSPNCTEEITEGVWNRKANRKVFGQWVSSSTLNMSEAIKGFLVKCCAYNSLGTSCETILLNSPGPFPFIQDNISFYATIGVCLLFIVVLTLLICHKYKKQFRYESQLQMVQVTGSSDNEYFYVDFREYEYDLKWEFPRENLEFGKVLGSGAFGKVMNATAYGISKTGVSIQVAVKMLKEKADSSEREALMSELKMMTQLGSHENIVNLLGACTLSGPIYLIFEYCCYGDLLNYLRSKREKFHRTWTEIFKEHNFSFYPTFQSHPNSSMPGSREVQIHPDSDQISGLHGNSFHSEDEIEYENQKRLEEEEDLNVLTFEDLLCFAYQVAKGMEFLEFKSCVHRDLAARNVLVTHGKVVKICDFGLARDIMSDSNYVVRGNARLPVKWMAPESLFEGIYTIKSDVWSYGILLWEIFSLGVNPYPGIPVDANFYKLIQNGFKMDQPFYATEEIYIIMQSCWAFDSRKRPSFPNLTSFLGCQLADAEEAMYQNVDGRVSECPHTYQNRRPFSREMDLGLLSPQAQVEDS
Sequence of PDGFRβ (P09619 33-1106): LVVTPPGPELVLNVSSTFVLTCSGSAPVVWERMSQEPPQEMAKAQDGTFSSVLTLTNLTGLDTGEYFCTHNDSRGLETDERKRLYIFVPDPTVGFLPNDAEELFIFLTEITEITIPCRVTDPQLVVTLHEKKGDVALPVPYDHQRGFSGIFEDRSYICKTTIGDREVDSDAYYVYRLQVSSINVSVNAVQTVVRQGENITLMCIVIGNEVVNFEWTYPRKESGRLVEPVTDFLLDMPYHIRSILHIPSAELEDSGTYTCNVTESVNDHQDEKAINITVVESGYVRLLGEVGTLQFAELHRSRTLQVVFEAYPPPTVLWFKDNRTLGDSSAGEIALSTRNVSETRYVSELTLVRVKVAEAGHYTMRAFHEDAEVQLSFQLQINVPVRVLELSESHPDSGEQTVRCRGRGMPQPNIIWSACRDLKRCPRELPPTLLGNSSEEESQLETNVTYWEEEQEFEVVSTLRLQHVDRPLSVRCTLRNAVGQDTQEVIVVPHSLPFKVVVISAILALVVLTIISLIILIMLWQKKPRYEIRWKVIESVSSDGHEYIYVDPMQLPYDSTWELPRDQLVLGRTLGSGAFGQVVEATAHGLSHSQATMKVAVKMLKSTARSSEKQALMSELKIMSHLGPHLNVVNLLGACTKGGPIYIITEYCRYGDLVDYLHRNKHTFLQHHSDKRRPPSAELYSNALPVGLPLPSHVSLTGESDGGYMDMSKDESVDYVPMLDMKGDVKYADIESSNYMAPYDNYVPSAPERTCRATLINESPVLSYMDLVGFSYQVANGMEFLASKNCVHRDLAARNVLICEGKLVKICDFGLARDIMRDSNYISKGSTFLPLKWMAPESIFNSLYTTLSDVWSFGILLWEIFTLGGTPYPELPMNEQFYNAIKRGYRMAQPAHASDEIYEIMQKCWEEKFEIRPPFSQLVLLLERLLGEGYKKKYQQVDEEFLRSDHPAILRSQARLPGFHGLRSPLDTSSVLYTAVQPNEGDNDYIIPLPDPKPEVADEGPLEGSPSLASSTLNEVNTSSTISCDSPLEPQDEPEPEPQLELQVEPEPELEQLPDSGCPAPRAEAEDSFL
Sequence of C-Kit (P10721 26-976): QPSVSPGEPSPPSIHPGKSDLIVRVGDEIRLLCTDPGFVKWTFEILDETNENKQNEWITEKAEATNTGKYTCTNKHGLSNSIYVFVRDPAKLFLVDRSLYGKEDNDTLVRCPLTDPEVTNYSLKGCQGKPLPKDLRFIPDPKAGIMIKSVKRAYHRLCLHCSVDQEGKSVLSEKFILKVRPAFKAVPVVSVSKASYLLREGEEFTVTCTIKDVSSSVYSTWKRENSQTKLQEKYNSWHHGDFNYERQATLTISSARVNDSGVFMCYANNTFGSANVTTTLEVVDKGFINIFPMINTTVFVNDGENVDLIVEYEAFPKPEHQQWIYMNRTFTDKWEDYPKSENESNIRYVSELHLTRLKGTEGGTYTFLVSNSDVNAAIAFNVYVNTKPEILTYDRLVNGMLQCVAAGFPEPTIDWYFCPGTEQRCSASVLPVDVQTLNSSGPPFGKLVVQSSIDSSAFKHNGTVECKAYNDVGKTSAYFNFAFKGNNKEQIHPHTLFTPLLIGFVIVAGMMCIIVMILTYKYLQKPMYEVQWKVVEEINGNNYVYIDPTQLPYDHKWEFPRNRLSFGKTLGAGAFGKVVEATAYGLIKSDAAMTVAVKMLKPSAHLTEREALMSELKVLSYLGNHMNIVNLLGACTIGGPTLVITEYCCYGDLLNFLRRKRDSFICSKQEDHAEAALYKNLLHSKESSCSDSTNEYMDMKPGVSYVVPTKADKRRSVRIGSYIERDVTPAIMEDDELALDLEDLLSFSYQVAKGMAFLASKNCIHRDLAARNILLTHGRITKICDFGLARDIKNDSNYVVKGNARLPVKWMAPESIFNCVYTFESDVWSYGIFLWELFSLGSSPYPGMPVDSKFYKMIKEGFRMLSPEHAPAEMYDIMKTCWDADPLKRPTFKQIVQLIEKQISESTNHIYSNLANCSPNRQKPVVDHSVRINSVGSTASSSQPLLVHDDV

Structure (SMILES) | IC50 [1] | microvessel density (MVD), CD31 staining [2] | IC50 [3] | IC50 [4] | IC50 [5] | IC50 [6] | IC50 [7] | IC50 [8] | IC50 [9] | IC50 [11] | IC50 [12] | further results
CN[C@@H]1C[C@H]2O[C@@](C)([C@@H]1OC)n1c3ccccc3c3c4c(c5c6ccccc6n2c5c31)C(=O)NC4 [Staurosporine, reference compound] | 8.12 nM | – | – | – | – | – | – | – | – | – | – | –
CCN(CC)CCNC(=O)c1c(C)[nH]c(/C=C2\C(=O)Nc3ccc(F)cc32)c1C [Sunitinib, reference compound] | – | significantly inhibited | 4420 nM | 39.8 nM | 2880 nM | 6040 nM | 2520 nM | 14.8 nM | 4430 nM | 12.6 nM | 4960 nM | body weight loss ([10]; 40 mg/kg qd): severe body weight loss
Cc1[nH]c(/C=C2\C(=O)Nc3ccc(F)cc32)c(C)c1C(=O)N[C@H]1CCN(C(=O)N(C)C)C1 [Vorolanib] | > 2000 nM | suppressed the MVD of the mouse in a dose-dependent manner | > 9000 nM | 64.1 nM | > 9000 nM | > 9000 nM | > 9000 nM | 140 nM | > 9000 nM | 92.4 nM | > 9000 nM | efficacious dose [13]: 40–160 mg/kg bid; IC50 [14]: 0.13 nM; IC50 [15]: 0.63 nM; microvessel density (MVD) inhibitory activity ([2]; high-dose vorolanib 160 mg/kg twice daily [bid]): comparable with sunitinib; IC50 [16]: 0.14 nM; drug efflux function of ABCG2 [17]: inhibition of the drug efflux function of ABCG2; IC50 fold lower than those of sunitinib [18]: 4.7- to 15.4 fold; half-life [19]: shorter half-life; tissue accumulation [19]: limited tissue accumulation; CNV area ([20]; 10 mg/kg): 493.58 ± 317.17 × 10^3 μm^2; CNV area ([20]; 30 mg/kg): 357.70 ± 276.97 × 10^3 μm^2; tumor growth inhibition ([21]; 10 mg/kg bid): began to show significant inhibition; tumor regression ([21]; 80 mg/kg bid): tumors completely disappeared; CNV lesions [22]: could reduce CNV lesions; tumor growth [23]: inhibited tumor growth; VEGF-induced KDR phosphorylation of HUVECs [24]: inhibited the VEGF-induced KDR phosphorylation of HUVECs; body weight loss / toxicity ([10]; orally administered vorolanib): no obvious body weight loss or other significant toxicity observed; VEGF165-induced tube formation of HUVECs [25]: inhibited the VEGF165-induced tube formation of HUVECs, in vitro, with inhibitory strengths comparable with that of sunitinib
